Here are results for four compounds from ChEMBL document CHEMBL4393661, “PRODRUGS FOR NITROREDUCTASE BASED CANCER THERAPY- 2: Novel amide/Ntr combinations targeting PC3 cancer cells” (Eur J Med Chem, 2019).

Data set [1] concerns PC-3. Description: Cytotoxicity in human PC3 cells assessed as reduction in cell viability at 180 nM measured after 48 hrs by SRB assay. The data set is classed as cell-based. To be noted: pc-3, 48 h, 0.18 µM. Put shortly: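 They were exposed for 48 h to prodrug alone at 180 nM final, without enzyme or NADH, with 25 mM Tris-HCl as vehicle control. Cells were fixed with 12.5% TCA for 1 h at 4 °C, stained with 0.4% SRB and read at 492 nm as % cell survival, in triplicate.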
(The SRB assay estimates cell density from bound dye.)

Data set [2] in a line: Cytotoxicity against human PC3 cells assessed as cell viability at 9 to 150 uM measured after 48 hrs by MTT assay relative to control. The data set is classed as cell-based, PC-3. To be noted: read-out: Activity. Put shortly: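 They were treated for 48 h at 9, 18, 39, 78 and 150 µM, with 1% DMSO as vehicle control. Viability was read by MTT at 550 nm.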
Background: Tetrazolium dyes change colour on reduction, which living cells bring about.

For data set [3], the target named is T1, Putative nitroreductase (Staphylococcus saprophyticus subsp. saprophyticus (strain ATCC 15305 / DSM20229 / NCIMB 8711 / NCTC 7292 / S-41), UniProt Q4A0P1).
T1 sequence (Q4A0P1 whole entry): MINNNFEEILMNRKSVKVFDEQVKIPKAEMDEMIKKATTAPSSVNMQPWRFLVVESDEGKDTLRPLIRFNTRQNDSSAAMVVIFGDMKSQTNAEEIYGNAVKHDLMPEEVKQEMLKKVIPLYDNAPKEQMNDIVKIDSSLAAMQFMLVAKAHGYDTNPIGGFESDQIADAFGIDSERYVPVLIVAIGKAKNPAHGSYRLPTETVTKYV
Description: Prodrug conversion assessed Staphylococcus saprophyticus nitroreductase expressed in Escherichia coli-mediated PP (4-(hydroxyamino)phenyl)(piperidin-1-yl)methanone metabolite formation by measuring retention time of metabolite at 100 uM incubated for 15 mins by HPLC analysis. It is filed as ADME. As to conditions: 0.25 h. Summed up: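 Recombinant Ssap-NtrB, Ni-column purified, was used at 2.5 µg/mL. Substrate at 100 µM was reacted with 200 µM NADH in 25 mM Tris/Cl pH 7.5 with 10% DMSO at 25 °C for 15 min. The reaction was stopped 1:1 with cold acetonitrile and run on C18 RP-HPLC at 1 mL/min with a 20–80% ACN gradient. Peaks were detected at 254 and 340 nm.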

A short description of data set [4]: Cytotoxicity against human Hep3B cells assessed as cell viability at 9 to 150 uM measured after 48 hrs by MTT assay relative to control. The data set is classed as cell-based, Hep 3B2. As to conditions: read-out: Activity. Summed up: (§1)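 Hep3B and HUVEC cells were grown in high-glucose medium with 10% heat-inactivated FBS and 2 mM glutamine at 37 °C in 5% CO2. Cells were seeded at 5x10^4 per well and left 24 h to attach. They were then exposed for 48 h to 150, 75, 39, 19 and 9 µM, with 1% DMSO as vehicle control. Viability was read by MTT at 550 nm as (OD sample/OD control)×100.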

Data set [5] is described as follows: Solubility of the compound in 15% DMSO. The data set is classed as physicochemical.
The target in data set [6] is T1, Putative nitroreductase. Description: Substrate activity at Staphylococcus saprophyticus nitroreductase expressed in Escherichia coli assessed as retention time […] at 100 uM by HPLC analysis (0 to 5 mins at 20 % ACN, 15 to 22 min at 80% ACN, 27-32 AT 20% ACN). It is filed as ADME.
For data set [7], the system named is PC-3. Description: Cytotoxicity against human PC3 cells assessed as reduction in cell viability measured after 48 hrs in presence of Staphylococcus saprophyticus nitroreductase and NADH by SRB assay. To be noted: PC-3, 48 h. The data set is classed as cell-based. Summed up: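 Prodrug at 180, 18 or 1.8 nM was premixed with Ssap-NtrB (31 µg/mL final) and NADH (600 µM final; 900 µM for CB1954) in 25 mM Tris-HCl pH 7.5, then added for 48 h under aerobic conditions. Cells were fixed with 12.5% TCA, stained with SRB and read at 492 nm, in triplicate.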

In data set [8] the target is T2, Staphylococcus saprophyticus nitroreductase (Staphylococcus saprophyticus subsp. saprophyticus (strain ATCC 15305 / DSM20229 / NCIMB 8711 / NCTC 7292 / S-41), UniProt Q4A0P1).
T2 sequence (Q4A0P1 whole entry): T1 sequence (Q4A0P1 whole entry)
Description: Substrate activity at Staphylococcus saprophyticus nitroreductase expressed in Escherichia coli assessed as half life […] at 100 uM by HPLC analysis (0 to 5 mins at 20 % ACN, 15 to 22 min at 80% ACN, 27-32 AT 20% ACN). The data set is classed as ADME.

Data set [9] is described as follows: Cytotoxicity against human HUVEC cells assessed as cell viability at 9 to 150 uM measured after 48 hrs by MTT assay relative to control. It is filed as cell-based. To be noted: read-out: Activity. Summed up:
as §1

For data set [10], the target named is T2, Staphylococcus saprophyticus nitroreductase. Description: Substrate activity at Staphylococcus saprophyticus nitroreductase expressed in Escherichia coli assessed as half life in the presence of NADPH at 150 uM by HPLC analysis (0 to 5 mins at 20% ACN, 25 to 35 min at 80% ACN, 40 to 45 min at 20% ACN). It is filed as ADME.
Data set [11] addresses T1, Putative nitroreductase. Description: Prodrug conversion assessed as Staphylococcus saprophyticus nitroreductase mediated P3 metabolite formation in presence of FDH cofactor regeneration system at 100 uM by HPLC analysis. It is filed as ADME. To be noted: isolated protein. Put shortly: (§2)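 This was a coupled regeneration reaction: 100 µM substrate in Tris/Cl pH 7.5 with 5–15% DMSO, plus 100 µM NADH, 10 µM NAD+, 0.1 mg/mL BSA, 200 µM sodium formate, 30 µg/mL Ssap-NtrB and 30 µg/mL Candida methylica FDH, at 25 °C. Aliquots were taken over time, quenched 1:1 with cold acetonitrile and analysed by C18 HPLC using program II (20→80→20% ACN). Peak areas were read at 254 and 340 nm.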

In data set [12] the target is T1, Putative nitroreductase. Description: Prodrug conversion assessed as Staphylococcus saprophyticus nitroreductase mediated P5 metabolite formation in presence of FDH cofactor regeneration system at 100 uM by HPLC analysis. To be noted: isolated protein. It is filed as ADME. Summed up: as §2
Data set [13] deals with T1, Putative nitroreductase. Description: Substrate activity at Staphylococcus saprophyticus nitroreductase expressed in Escherichia coli assessed as retention time in the presence of NADPH at 150 uM by HPLC analysis (0 to 5 mins at 20% ACN, 25 to 35 min at 80% ACN, 40 to 45 min at 20% ACN). It is filed as ADME.
The target of data set [14] is T1, Putative nitroreductase. Description: Prodrug conversion assessed as Staphylococcus saprophyticus nitroreductase mediated P1 metabolite formation in presence of FDH cofactor regeneration system at 100 uM by HPLC analysis. It is filed as ADME. As to conditions: isolated protein. Put shortly: as §2
Data set [15] deals with T1, Putative nitroreductase. Description: Substrate activity at Staphylococcus saprophyticus nitroreductase expressed in Escherichia coli assessed as retention time […] at 150 uM by HPLC analysis (0 to 5 mins at 20 % ACN, 15 to 22 min at 80% ACN, 27-32 AT 20% ACN). It is filed as ADME.
Data set [16] has as its target T2, Staphylococcus saprophyticus nitroreductase. Description: Substrate activity at Staphylococcus saprophyticus nitroreductase expressed in Escherichia coli assessed as half life […] at 150 uM by HPLC analysis (0 to 5 mins at 20 % ACN, 15 to 22 min at 80% ACN, 27-32 AT 20% ACN). It is filed as ADME.
The target in data set [17] is T1, Putative nitroreductase. Description: Prodrug conversion assessed as Staphylococcus saprophyticus nitroreductase mediated P4 metabolite formation in presence of FDH cofactor regeneration system at 100 uM by HPLC analysis. The data set is classed as ADME. As to conditions: isolated protein. Put shortly:
as §2

Data set [18] deals with T1, Putative nitroreductase. Description: Prodrug conversion assessed as Staphylococcus saprophyticus nitroreductase mediated P2 metabolite formation in presence of FDH cofactor regeneration system at 100 uM by HPLC analysis. It is filed as ADME. To be noted: isolated protein. Summed up: as §2
Data set [19] deals with T1, Putative nitroreductase. Description: Substrate activity at Staphylococcus saprophyticus nitroreductase expressed in Escherichia coli assessed as retention time in the presence of NADPH at 100 uM by HPLC analysis (0 to 5 mins at 20% ACN, 25 to 35 min at 80% ACN, 40 to 45 min at 20% ACN). The data set is classed as ADME.
For data set [20], the target named is T1, Putative nitroreductase. Description: Prodrug conversion assessed Staphylococcus saprophyticus nitroreductase expressed in Escherichia coli-mediated PP (4-(hydroxyamino)phenyl)(piperidin-1-yl)methanone metabolite formation by measuring retention time in presence of FDH cofactor regeneration system at 100 uM by HPLC analysis. It is filed as ADME. Summed up: as §2

Data set [21] has as its target T2, Staphylococcus saprophyticus nitroreductase. Description: Substrate activity at Staphylococcus saprophyticus nitroreductase expressed in Escherichia coli assessed as half life […] at 100 uM by HPLC analysis (0 to 5 mins at 20% ACN, 25 to 35 min at 80% ACN, 40 to 45 min at 20% ACN). The data set is classed as ADME.
Data set [22] addresses T1, Putative nitroreductase. Description: Prodrug conversion assessed Staphylococcus saprophyticus nitroreductase expressed in Escherichia coli-mediated (4-aminophenyl)(piperidin-1-yl)methanone metabolite formation by measuring retention time in presence of FDH cofactor regeneration system at 100 uM by HPLC analysis. The data set is classed as ADME. Summed up: as §2

The structures appear in SMILES notation.

For the compound `O=C(c1ccc([N+](=O)[O-])cc1)N1CCOCC1`, in data set [1], the Activity result is listed as “Non-Toxic”. Further, the viability at 48 h, up to 150 µM in data set [2], in data set [4] and in data set [9] was more than 80% in each case. The Retention time in [3] was determined as 16 min. Further, the solubility entry in data set [5] is “Soluble”. The Retention_time in [6] turned out to be 15.17 min. Further, the IC50 in [7] was 1.81 nM. Further, in data set [8], the half-life was less than 15 min.

As to `CCN(C(C)=O)c1cc([N+](=O)[O-])cc([N+](=O)[O-])c1`, the half-life in [10] and in [16] was less than 1.2 min each time. Also, the Drug metabolism entry in data set [11], in data set [12], in [14], in data set [17] and in [18] was “Metabolite_Detected” throughout. The viability at 48 h, up to 150 µM was more than 80% in data set [2], 51 to 80% in [4] and more than 80% in [9]. Moreover, the Retention_time in [13] is 16.85 min; in data set [15] it was 14.55 min.

Regarding `O=C(c1ccc([N+](=O)[O-])cc1)N1CCCCC1`, the Retention_time was found to be 17.81 min in data set [19]; 14 min in [20]; 15.99 min in [3]; 18.22 min in data set [6]; 22.3 min in data set [22]. The Activity entry in [1] is given as “Non-Toxic”. The half-life at 100 µM in [21] is less than 1.2 min. Moreover, the viability at 48 h, up to 150 µM in data set [2], in data set [4] and in data set [9] was more than 80% throughout. The solubility entry in [5] is “Soluble”. Further, the 50% inhibitory concentration (IC50) in data set [7] is 1.81 nM. Moreover, in data set [8], the half-life was less than 90 min.

Turning to `O=C(c1ccc(NO)cc1)N1CCCCC1`, the results for the Retention_time in [20], in data set [3] and in data set [22] were 14 min, 15.99 min and 22.3 min, respectively.

As a reminder, the IC50 is the midpoint of a concentration-inhibition curve. The term half-life denotes the time in which the quantity being followed falls by half.
